This note sets out measurements from ChEMBL document CHEMBL1148464, “Cytotoxic activity of metal complexes of biogenic polyamines: polynuclear platinum(II) chelates” (J Med Chem, 2004).

Format in all cases: functional, cell-based
One assay relates to HSC-3. The experiment in a line: Cytotoxic potency against human HSC-3 cell line expressed as inhibitory concentration. A digest of the protocol:
(§1)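 Adherent cells grown in high-glucose DMEM with 10% FCS, harvested with trypsin/EDTA. Seeded at 3 × 10^5 cells/mL; drug at 5–150 µM added after 24 h, 37 °C. IC50 derived from 72 h exposure dose-response curves; only effects persisting 3 days after drug removal reported. Trypan blue counts plus MTT and Alamar blue viability readouts, triplicate.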

The subject of the next assay is HeLa. The assay is described as follows: Cytotoxic potency against human HeLa cell line expressed as inhibitory concentration. The essentials:
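Monolayers in high-glucose DMEM with 10% FCS, harvested with an EDTA/PBS dissociation medium. Plated at 3 × 10^5 cells/mL, dosed 24 h later with 5–150 µM at 37 °C. IC50 from 72 h dose-response curves, irreversible effects only (3-day drug-free recovery). Measured by Trypan blue exclusion, MTT (570 nm) and Alamar blue (570/600 nm) assays, in triplicate.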

The subject of the next assay is MOLT-3. The experiment in a line: Cytotoxic potency against human MOLT-3 cell line expressed as inhibitory concentration. The essentials:
(§2)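 Suspension cultures in RPMI-1640 with 25 mM HEPES and 10% FCS, seeded at 3 × 10^5 cells/mL; drug (5–150 µM) added 24 h later, 37 °C. IC50 taken from dose-response curves after 72 h exposure, counting irreversible effects only (drug washed out, 3 further days). Read-out by Trypan blue exclusion, MTT (4 h, 570 nm) and Alamar blue (8 h, 570/600 nm); triplicate.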

The test system of a further assay is THP-1. The assay is described as follows: Cytotoxic potency against human THP-1 cell line expressed as inhibitory concentration. A digest of the protocol:
as §2

Another assay concerns L132. The experiment in a line: Cytotoxic potency against human L-132 cell line expressed as inhibitory concentration. A digest of the protocol:
as §1

One may read the IC50 as the concentration that inhibits the measured activity by half. A lower IC50 goes with higher potency.

With CISPLATIN, the IC50 is 7000 nM in the assay with HSC-3; 2000 nM in the assay with HeLa; 4000 nM in the assay with MOLT-3; 2000 nM in the assay with THP-1; 2000 nM with L132.
CARBOPLATIN showed an IC50 in the assay with HSC-3 of 3000 nM.
